Results reported in article PMC3841656 (Pharmaceutical Research, 2013).

Assays:
Type in all cases: physicochemical
[1] = Solubility in PEG400 under dry conditions; settings: two tailed t-test, ambient vs dry
[2] = Equilibrium solubility in soybean oil; settings: 37°C, HPLC
Method in brief: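 The drug was added in excess to triplicate sealed glass vials of soybean oil (2 g, later 1 g), vortexed and incubated at 37°C. Samples were taken at 24, 48 and 72 h or longer after centrifugation at 37°C, 2,800 g for 30 min. Supernatant (20–30 mg) was diluted in 66% v/v chloroform/methanol and quantified by C18 RP-HPLC-UV against a standard curve. Equilibrium was taken when consecutive 24-h points differed <10%; mean ± SD, n ≥ 3.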

[3] = Equilibrium solubility in PEG400, ambient conditions; settings: PEG400, 37°C, ambient milieu (0.32% w/w water)
Method in brief: (§1)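 Excess drug was added to triplicate sealed glass vials of excipient (2 g, later 1 g) and held at 37°C with periodic vortexing. Vials were centrifuged at 37°C, 2,800 g for 30 min and sampled at 24, 48 and 72 h or longer. Supernatant (20–30 mg) was diluted in 7% v/v chloroform/methanol and analysed by C18 RP-HPLC-UV. Equilibrium was taken when consecutive 24-h samples differed <10%; mean ± SD, n ≥ 3.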

[4] = Equilibrium solubility in polysorbate 80; settings: polysorbate 80, 37°C, HPLC
Method in brief: as §1

equilibrium solubility in SBO [2] | equilibrium solubility in PEG400 [3] | SMILES | also measured
less than the limit of detection | – | COc1ccc(Cl)cc1C(=O)NCCc1ccc(S(=O)(=O)NC(=O)NC2CCCCC2)cc1 [Glibenclamide] | –
less than the limit of detection | – | N[C@@H](Cc1cc(I)c(Oc2cc(I)c(O)c(I)c2)c(I)c1)C(=O)O [Levothyroxine] | –
– | high solubility | CC(C)(C)NC(=O)[C@@H]1C[C@@H]2CCCC[C@@H]2CN1C[C@@H](O)[C@H](Cc1ccccc1)NC(=O)[C@H](CC(N)=O)NC(=O)c1ccc2ccccc2n1 [Saquinavir] | –
– | high solubility | C#C[C@]1(O)CC[C@H]2[C@@H]3CCc4cc(O)ccc4[C@H]3CC[C@@]21C [Ethinylestradiol] | equilibrium solubility in PS80 [4]: high solubility

The next lines start with the compound.

SMILES | equilibrium solubility in SBO [2] | equilibrium solubility in PEG400 [3] | also measured
COc1ccc2c(c1)c(CC(=O)O)c(C)n2C(=O)c1ccc(Cl)cc1 [Indomethacin] | – | – | difference in PEG400 solubility between ambient and dry conditions [1]: no significant difference
CC(C)(Oc1ccc(CCNC(=O)c2ccc(Cl)cc2)cc1)C(=O)O [Bezafibrate] | less than the limit of detection | – | –
CCOc1nc2cccc(C(=O)O)c2n1Cc1ccc(-c2ccccc2-c2nnn[nH]2)cc1 [Candesartan] | less than the limit of detection | 13.8 ± 1.5 mg/g | –
